# In the library only some 2.4% were active in any assay of this set; here they are far more common.
# MOR-DOR inv ag: mu-delta opioid heterodimer inverse agonism. inhibition, % at 9.3 µM. P35372+P41143. cell-based MOR-DOR heterodimer luminescence. 340,000 compounds, 0.21% hits. AID 504357; in the data active = inhibition above about 22%, passing the limit was not always enough;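 note: 0% = cells with DMSO and 100% = wells without cells with DMSO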
# MOR-DOR ag: OPRM1-OPRD1 heterodimerization agonism | P35372+P41143 | cells, luminescence | activation, % at 9.3 µM | 340,000 compounds, 0.3% hits | AID 504326; in the data active = activation above about 18%;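 note: 0% = vehicle-treated cells and 100% = reference agonist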
# HTR5A ag ctr: activates human HTR5A in OPRM1-OPRD1 agonist counter-screen; 340,000 compounds, 0.61% hits; activation, % at 9.3 µM; AID 504692; HTR5A agonist assay, luminescence, cell-based; P47898; in the data active = activation mostly above about 9.5%, no sharp cut-off; inactive = mostly below about 7.6%;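 note: 0% = cells with vehicle only and 100% = reference agonist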
# HTR5A inv ag: counter-screen for OPRM1-OPRD1 inverse agonists: human HTR5A inverse agonism; P47898; HTR5A cell line, luminescence; inhibition, % at 9.3 µM; 340,000 compounds, 0.083% hits; AID 504634; in the data active = inhibition mostly above about 23%, no sharp cut-off; inactive = mostly below about 18%;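 note: 0% = cells with DMSO and 100% = no-cell wells with DMSO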
# MC4R antagonist: human MC4R antagonism in cAMP assay; P32245; MC4R-expressing cells, MTII-stimulated cAMP, LANCE TR-FRET; inhibition, % at 6.5 µM; 360,000 compounds, 0.48% hits; AID 540295;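 active = inhibition above its plate's cutoff, the mean of tested wells on that plate plus 3 SD, cut at about 29% in these data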;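 note: 0% = Melanotan II alone and 100% = Melanotan II plus saturating MCL0020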
# Target sequence (P32245 whole entry, looked up): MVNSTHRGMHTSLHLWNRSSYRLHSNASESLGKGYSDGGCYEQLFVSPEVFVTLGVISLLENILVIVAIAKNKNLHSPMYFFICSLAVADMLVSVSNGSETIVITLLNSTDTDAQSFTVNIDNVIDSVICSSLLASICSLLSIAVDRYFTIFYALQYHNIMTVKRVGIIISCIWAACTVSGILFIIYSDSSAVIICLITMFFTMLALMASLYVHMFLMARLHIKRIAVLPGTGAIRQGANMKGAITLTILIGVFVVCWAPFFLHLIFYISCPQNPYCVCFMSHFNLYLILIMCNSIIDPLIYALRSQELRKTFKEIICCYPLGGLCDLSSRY
#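 System – human MC4R-expressing U2OS cells · Also added – Melanotan II · Dosing – one concentration, 6.5 µM nominal · Timing – 30-min compound, 1-h challenge, 1-h detection, room temperature · Measured by – Eu-cAMP/anti-cAMP TR-FRET, emission 671 nm · Replicates – singlicate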
# MC4R ag barr: activates human MC4R beta-arrestin recruitment; AID 540308; 360,000 compounds, 0.98% hits; U2OS MC4R beta-arrestin complementation, luminescence; percent of melanotan II response, DMSO zero; activation, % at 8.9 µM; P32245;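 active = activation above a per-plate cutoff, the mean activation of sample wells on that plate plus 3 SD, cut at about 8% in these data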
# MC4R barr ag: human MC4R beta-arrestin agonism confirmation; shares compounds with MC4R ag barr; U2OS MC4R beta-arrestin recruitment, luminescence; scaled DMSO 0%, Melanotan II 100%; activation, % at 8.9 µM; 2,400 compounds, 31% hits;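 active = mean activation across replicates above the hit cutoff set in the earlier primary screen, cut at about 8% in these data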
# MOR-DOR barr ag: activates mu-delta opioid heterodimer, MC4R agonist counter-screen; activation, % at 9.2 µM; U2OS PathHunter beta-arrestin, beta-gal luminescence; percent of deltorphin B response, DMSO zero; 2,400 compounds, 5.8% hits; shares compounds with MC4R ag barr;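 active = mean activation across replicates exceeds the hit threshold derived in the earlier primary screen, cut at about 18% in these data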;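 note: 100% = deltorphin B at 0.9 µM final and 0% = DMSO alone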
# Active calls of the source: *; nt = no result shown.
SMILES,MOR-DOR inv ag,MOR-DOR ag,HTR5A ag ctr,HTR5A inv ag,MC4R antagonist,MC4R ag barr,MC4R barr ag,MOR-DOR barr ag
CC1CCC(C(C)C)C(OC(=O)Cn2c(-c3ccc(F)cc3)[n+](C)c3ccccc32)C1 (stereo unspecified),-6,1,2,-4,0,17*,16*,5
O=S(=O)(N(Cc1ccccc1)[C@@H](CO)Cc1ccccc1)N(Cc1ccccc1)[C@@H](CO)Cc1ccccc1,-14,2,-2,5,13,13*,5,5
COc1ccc(NC(=S)N/N=C/c2cccn2Cc2ccccc2F)cc1,-39,8,-1,3,13,10*,0,7
Cc1ccc(N=C2C(=O)Nc3ccc(Br)cc32)cc1,24,-5,-2,6,10,-2,nt,nt
Cc1cc(C)cc(C(=O)Nn2cnnc2)c1,10,-2,0,1,3,-2,nt,nt
Nc1nnc(SCC(=O)NNC(=O)c2ccccc2F)s1,4,-1,3,-10,10,0,nt,nt
CC(=O)Nc1ccc(S(=O)(=O)N(c2cccnc2)S(=O)(=O)c2ccc(NC(C)=O)cc2)cc1,1,0,-1,-7,5,-1,nt,nt
CC1CCCN(CCCN2C(=O)C3C(C(=O)Nc4cccc(Cl)c4)C4C=CC3(O4)C2C(=O)NC2CCCCC2)C1 (stereo unspecified),-30,4,-4,10,-1,-1,nt,nt
COc1cccc2cc(C(=O)c3ccc([N+](=O)[O-])cc3)oc12,-18,4,0,-53,5,20*,0,6
C=CCN1C(=O)C2(NNc3ccccc3O2)c2ccccc21 (stereo unspecified),-16,3,-3,-36,2,9.8*,10*,5
CCn1c(SCC(=O)NC2CC2)nnc1-c1ccc(C)cc1,12,-3,1,-3,-2,0,nt,nt
COc1ccccc1C(=O)NC(=S)N1CCCc2ccccc21,11,-2,6,-20,5,-2,nt,nt
O=C1CCCN1c1nccs1,13,-3,2,-5,0,-2,nt,nt
CCOC(=O)C1(CC2CCCCO2)CCN(S(=O)(=O)c2c(C)nn(C)c2C)CC1 (stereo unspecified),10,-2,1,-21,6,-3,nt,nt
CN1CCN(C2=CC3=CC(=C(C#N)C#N)CCC3CC2)CC1 (stereo unspecified),-10,2,-1,3,-24,15*,14*,7
O=[N+]([O-])c1ccc(N=Nc2c(O)[nH]c3ccc(F)cc23)cc1,17,-4,-4,14,10,18*,10*,1
Cc1cc(C)cc(OCC(O)CN2CCC(CN3C(=O)c4cccc5cccc(c45)C3=O)CC2)c1 (stereo unspecified),-72,14,9,-27,9,31*,33*,14
COc1cccc(OCC(O)CN2CCC(CN3C(=O)c4cccc5cccc(c45)C3=O)CC2)c1 (stereo unspecified),-12,2,-2,5,14,2,nt,nt
COc1ccc(C(=O)COC(=O)c2cc(=O)[nH]c3ccccc23)c(OC)c1,4,-1,-9,24,-9,12*,-1,2
CC(=O)Nc1ccc(NC(=O)c2cc(-c3ccc(C)c(C)c3O)n[nH]2)cc1,-4,1,7,-29,-4,9.7*,4,2
CCN(CC)S(=O)(=O)c1ccc(Cl)c(NC(=O)COc2ccc(OC)cc2)c1,-79,15,-1,15,-11,31*,17*,26*
CCC1(c2ccc(F)cc2)NC(=O)N(CC(=O)NCc2ccccc2Cl)C1=O (stereo unspecified),18,-4,1,-3,-2,-1,nt,nt
COc1ccc(-c2cnc3c(NC=O)cc(-c4ccoc4)cn23)cc1OC,nt,nt,nt,nt,-16,15*,9.3*,2
COc1cc(-c2nc(-c3ccccc3)c(-c3ccc(F)cc3)[nH]2)cc2c1OCO2,-50,9,13,9,12,12*,3,10
COc1ccc(-c2nc3ccccc3c(=O)n2CC(C)C)cc1,8,-2,1,-4,2,-2,nt,nt
SMILES,MOR-DOR inv ag,MOR-DOR ag,HTR5A ag ctr,HTR5A inv ag,MC4R antagonist,MC4R ag barr,MC4R barr ag,MOR-DOR barr ag
COc1ccc2cc(C3OCCO3)c(Cl)nc2c1,1,0,-1,8,11,-3,nt,nt
CC(=O)NC12CC3CC(C1)CC(C(=O)Nc1cccc(S(=O)(=O)N4CCCCCC4)c1)(C3)C2,-2,0,3,-8,5,-2,nt,nt
COc1ccc(-n2c(N)c(C(=O)NCc3ccco3)sc2=S)cc1,16,-3,5,-23,1,-2,nt,nt
Cc1ccc2nc(NC(=O)Cc3cccs3)sc2c1,-16,3,1,-24,12,-1,nt,nt
CC(=O)C(c1ccccc1)C(c1ccccc1)C(C)[N+](=O)[O-] (stereo unspecified),-20,4,-4,15,15,21*,-2,4
O=C(N/N=C/c1ccco1)c1ccc(NC(=O)c2ccccc2Cl)cc1,10,-2,1,-2,-5,-3,nt,nt
CCC(=O)OCC(=O)N=c1sccn1Cc1ccccc1Cl,3,-1,-5,10,13,-1,nt,nt
O=C(CSc1ccc(F)cc1)Nc1ccc(C2SCCS2)cc1,nt,nt,nt,nt,11,10*,0,2
CCOC(=O)CCCN1CC(O)=C(c2nc(-c3ccc(Cl)cc3)cs2)C1=N,-1,0,3,-12,0,23*,5,2
Cc1onc(-c2ccccc2)c1C(=O)NNC(=S)NC(=O)/C=C/c1ccccc1,20,-4,-10,25,2,-5,nt,nt
Cc1ccc(NC(=O)Cn2c(O)c(N=NC(=O)c3cc4ccccc4cc3O)c3ccccc32)cc1,-3,1,9,-34,3,12*,8,41*
CCOc1ccc(C2C([N+](=O)[O-])=C(C)N(C)C(=O)N2C)cc1OC (stereo unspecified),10,-2,-4,10,2,1,nt,nt
COc1ccc(OCCN2CCC(C(=O)NC(c3ccc(Cl)cc3)c3ncccc3C)CC2)cc1 (stereo unspecified),nt,nt,nt,nt,10,0,nt,nt
O=C(COC(=O)c1ccc(Cl)c([N+](=O)[O-])c1)NC1CCCC1,7,-1,-3,12,25,-2,nt,nt
Cc1cccc(Oc2nccc(C(F)(F)F)c2C(=O)Nc2ccc(F)cc2F)c1,-18,3,0,-12,-10,20*,0,5
CC(=O)c1sc(NC(=O)CCCOc2ccc(Cl)cc2)nc1C,-41,8,1,-39,-6,11*,2,2
Cc1ccc(NC(=O)c2ncn(CCCN3CCN(Cc4cccc5ccccc45)CC3)n2)cc1C,-33,7,4,-15,6,16*,26*,9
COc1cc(/C=N/Nc2ccc(Cl)nn2)cc(OC)c1O,-12,3,3,-11,-32,-2,nt,nt
COc1ccc2c(=O)c(-c3cnn(-c4ccccc4)c3)c(C)oc2c1,-8,1,3,-16,-1,1,nt,nt

# Screens from PubChem.
